Experiment [1] deals with Mus musculus. Nature of the experiment: Protective effect against adenine-induced chronic renal failure in Kunming mouse assessed as nephridial MDA levels at 100 mg/kg, ig qd administered for 4 successive weeks with haikunshenxi capsule by thiobarbituric acid method (reference value: 5.05 +/- 0.15 nmol/ml). Format: functional.
In experiment [2] the test system is Mus musculus. Nature of the experiment: Protective effect against adenine-induced chronic renal failure in ig dosed Kunming mouse assessed as increase in nephridial SOD levels administered as qd for 4 successive weeks by hydroxylamine method. Format: functional, organism-based. The method, boiled down: (§1)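 Male Kunming mice (20 ± 5 g) given dietary adenine to induce CRF, then dosed orally at 100 or 200 mg kg–1, with or without Haikunshenxi capsule; n = 10 per group. Kidney homogenate assayed for SOD and CAT (U mg–1 protein), GSH-Px (U L–1), GSH (mg g–1 protein) and MDA (nmol mL–1).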

For experiment [3], the system named is Mus musculus. Nature of the experiment: Protective effect against adenine-induced chronic renal failure in ig dosed Kunming mouse assessed as increase in total protein levels in serum administered as qd for 4 successive weeks by coomassie brilliant blue method. It counts as functional, organism-based. In short, it runs like this: (§2)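 Adenine-fed CRF model in male Kunming mice (20 ± 5 g) housed at 18–20 °C on a 12 h light/dark cycle. Oral dosing at 100 or 200 mg kg–1, with or without Haikunshenxi capsule; ten mice per group. Serum creatinine, BUN, total protein and albumin measured, each group compared with the model group.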

Experiment [4] relates to Mus musculus. Nature of the experiment: Protective effect against adenine-induced chronic renal failure in Kunming mouse assessed as weight growth rate at 100 mg/kg, ig qd administered for 4 successive weeks measured 24 hrs post last dose (reference value: 32.42 +/- 1.43%). Format: functional. The method, boiled down: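 Male Kunming mice (20 ± 5 g) were housed on a 12 h light/dark cycle at 18–20 °C. Chronic renal failure was induced by long-term dietary adenine. The melanin was given orally at 100 or 200 mg kg–1, alone or with Haikunshenxi capsule as positive drug, with ten mice per group. Weight growth rate (%) and kidney index (mg g–1) were recorded.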

Experiment [5] relates to Mus musculus. Nature of the experiment: Protective effect against adenine-induced chronic renal failure in Kunming mouse assessed as nephridial TNF-alpha levels at 200 mg/kg, ig qd administered for 4 successive weeks (reference value: 250.15 +/- 8.10 pg/ml). Format: functional.
Experiment [6] concerns Mus musculus. Nature of the experiment: Protective effect against adenine-induced chronic renal failure in Kunming mouse assessed as nephridial MDA levels at 200 mg/kg, ig qd administered for 4 successive weeks by thiobarbituric acid method (reference value: 5.05 +/- 0.15 nmol/ml). Format: functional.
Experiment [7] deals with Mus musculus. Nature of the experiment: Protective effect against adenine-induced chronic renal failure in ig dosed Kunming mouse assessed as decrease in nephridial IL-6 levels administered as qd for 4 successive weeks. It counts as functional, organism-based. The method, boiled down: (§3)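 CRF model made by chronic dietary adenine in male Kunming mice (20 ± 5 g); oral dosing at 100 or 200 mg kg–1, alone or with Haikunshenxi capsule; ten mice per group. Kidney tissue TNF-α, IL-1β and IL-6 measured as pg per mg protein, and iNOS activity as U mg–1 protein.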

Experiment [8] relates to Mus musculus. Nature of the experiment: Protective effect against adenine-induced chronic renal failure in Kunming mouse assessed as nephridial IL-1beta levels at 100 mg/kg, ig qd administered for 4 successive weeks (reference value: 18.34 +/- 0.25 pg/ml). It counts as functional.
In experiment [9] the test system is Mus musculus. Nature of the experiment: Protective effect against adenine-induced chronic renal failure in Kunming mouse assessed as weight growth rate at 200 mg/kg, ig qd administered for 4 successive weeks with haikunshenxi capsule measured 24 hrs post last dose (reference value: 32.42 +/- 1.43%). It counts as functional. The method, boiled down: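 Male Kunming mice (20 ± 5 g) kept on a 12 h light/dark cycle at 18–20 °C on a standard diet. CRF induced by chronic dietary adenine. Test material given orally at 100 or 200 mg kg–1, alone or with Haikunshenxi capsule, alongside normal, model and capsule-only groups; ten mice per group. Weight growth rate recorded in %, kidney index in mg g–1.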

The subject of experiment [10] is Mus musculus. Nature of the experiment: Protective effect against adenine-induced chronic renal failure in Kunming mouse assessed as appearance of complete kidney tubules at 100 mg/kg, ig qd administered for 4 successive weeks by haematoxylin and eosin dye-based optical microscopic method. It counts as functional, organism-based. The method, boiled down:
(§4)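 Kidneys were taken from male Kunming mice given an adenine diet plus oral melanin (100 or 200 mg kg–1), with or without Haikunshenxi capsule, ten per group. Histological sections were examined at 400× for glomeruli, tubules, adenine crystals, tubular atrophy and interstitial fibrosis.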

Experiment [11] concerns Mus musculus. Nature of the experiment: Protective effect against adenine-induced chronic renal failure in Kunming mouse assessed as nephridial GSH levels at 100 mg/kg, ig qd administered for 4 successive weeks by colorimetric method (reference value: 3.05 +/- 0.11 mg/g). Format: functional.
Experiment [12] has as its system Mus musculus. Nature of the experiment: Protective effect against adenine-induced chronic renal failure in ig dosed Kunming mouse assessed as decrease in blood urea nitrogen levels in serum administered as qd for 4 successive weeks with haikunshenxi capsule by diacetyl oxime method. It counts as functional, organism-based. The method, boiled down:
as §2

Experiment [13] deals with Mus musculus. Nature of the experiment: Protective effect against adenine-induced chronic renal failure in Kunming mouse assessed as nephridial MDA levels at 100 mg/kg, ig qd administered for 4 successive weeks by thiobarbituric acid method (reference value: 5.05 +/- 0.15 nmol/ml). It counts as functional.
Experiment [14] concerns Mus musculus. Nature of the experiment: Protective effect against adenine-induced chronic renal failure in ig dosed Kunming mouse assessed as increase in albumin levels in serum administered as qd for 4 successive weeks by bromocresol green colorimetric method. It counts as functional, organism-based. In short, it runs like this: as §2
Experiment [15] has as its system Mus musculus. Nature of the experiment: Protective effect against adenine-induced chronic renal failure in ig dosed Kunming mouse assessed as decrease in nephridial iNOS levels administered as qd for 4 successive weeks with haikunshenxi capsule. Format: functional, organism-based. In short, it runs like this: as §3
The test system of experiment [16] is Mus musculus. Nature of the experiment: Protective effect against adenine-induced chronic renal failure in ig dosed Kunming mouse assessed as increase in albumin levels in serum administered as qd for 4 successive weeks with haikunshenxi capsule by bromocresol green colorimetric method. It counts as functional, organism-based. The method, boiled down: as §2

Experiment [17] deals with Mus musculus. Nature of the experiment: Protective effect against adenine-induced chronic renal failure in Kunming mouse assessed as nephridial iNOS levels at 100 mg/kg, ig qd administered for 4 successive weeks (reference value: 1.98 +/- 0.12 U/mg). Format: functional.
In experiment [18] the test system is Mus musculus. Nature of the experiment: Protective effect against adenine-induced chronic renal failure in ig dosed Kunming mouse assessed as decrease in nephridial MDA levels administered as qd for 4 successive weeks with haikunshenxi capsule by thiobarbituric acid method. It counts as functional, organism-based. The method, boiled down: as §1
Experiment [19] has as its system Mus musculus. Nature of the experiment: Protective effect against adenine-induced chronic renal failure in Kunming mouse assessed as nephridial CAT levels at 200 mg/kg, ig qd administered for 4 successive weeks by visible spectrometry method (reference value: 44.13 +/- 1.25 U/mg). It counts as functional.
The test system of experiment [20] is Mus musculus. Nature of the experiment: Protective effect against adenine-induced chronic renal failure in Kunming mouse assessed as nephridial GSH levels at 200 mg/kg, ig qd administered for 4 successive weeks by colorimetric method (reference value: 3.05 +/- 0.11 mg/g). It counts as functional.
The subject of experiment [21] is Mus musculus. Nature of the experiment: Protective effect against adenine-induced chronic renal failure in ig dosed Kunming mouse assessed as decrease in nephridial TNF-alpha levels administered as qd for 4 successive weeks. It counts as functional, organism-based. The method, boiled down:
as §3

Experiment [22] has as its system Mus musculus. Nature of the experiment: Protective effect against adenine-induced chronic renal failure in Kunming mouse assessed as reduction in renal tubular atrophy at 200 mg/kg, ig qd administered for 4 successive weeks with haikunshenxi capsule by haematoxylin and eosin dye-based optical microscopic method. It counts as functional, organism-based. In short, it runs like this: as §4

Experiment [23] relates to Mus musculus. Nature of the experiment: Protective effect against adenine-induced chronic renal failure in Kunming mouse assessed as reduction in interstitial fibrosis in kidney at 200 mg/kg, ig qd administered for 4 successive weeks by haematoxylin and eosin dye-based optical microscopic method. It counts as functional, organism-based. In short, it runs like this: as §4

Drawing on ChEMBL document CHEMBL4257441, “Protection effect of intracellular melanin from Lachnum YM156 and Haikunshenxi capsule combination on adenine-induced chronic renal failure in mice” (Medchemcomm, 2017), this text covers Activity for 1 molecule.

The structures appear in SMILES notation. Activity calls are given as the source filed them. No cut-off for these calls is given here.

As to `Cc1c(=O)c(=O)c2c3c[nH]c4c(C)c(=O)c(=O)c(c5c[nH]c1c52)c43`, the Activity in the experiment on Mus musculus [1] is 3.05 nmol/mL; in the experiment on Mus musculus [2] it was “Dose-dependent effect”; with Mus musculus [3], “Dose-dependent effect”; with Mus musculus [4], 50.12%; in the experiment with Mus musculus [5], 168.32 pg/mL; in the experiment on Mus musculus [6], 3.74 nmol/mL. The Activity result is “Dose-dependent effect” in the experiment on Mus musculus [7]; 17.66 pg/mL with Mus musculus [8]; 56.64% in the experiment with Mus musculus [9]; 4.19 mg/g in the experiment on Mus musculus [11]; “Dose-dependent effect” in the experiment with Mus musculus [12]; 3.95 nmol/mL with Mus musculus [13]. Also, the Activity entry was “Dose-dependent effect” in the experiment with Mus musculus [14]; “Dose-dependent effect” in the experiment with Mus musculus [15]; “Dose-dependent effect” in the experiment with Mus musculus [16]; 1.79 U/mg with Mus musculus [17]; “Dose-dependent effect” in the experiment on Mus musculus [18]; 64.45 U/mg with Mus musculus [19]. For the same molecule, the values for the Activity in the experiment on Mus musculus [20] and in the experiment on Mus musculus [21] were 4.84 mg/g and “Dose-dependent effect”, respectively. Also, the result in the experiment on Mus musculus [10], in the experiment on Mus musculus [22] and in the experiment with Mus musculus [23] was Active.
